Results on 36 sequences are retold here after the EternaBench riboswitch data.

The subject of the series is MS2 coat protein. Kind of series: apparent Kd, MS2 coat protein; higher = weaker binding; RNA-MaP array; FMN 200 µM where present. The method in brief: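 Stalled E. coli RNA polymerase produced the designs on Illumina sequencing-chip clusters. SNAP-549-labelled MS2 coat protein was added from 0.7 or 1.5 nM, doubling to 3 µM, without and then with constant ligand, in 100 mM Tris-HCl pH 7.5, 80 mM KCl, 4 mM MgCl2, BSA, DTT, yeast tRNA and Tween-20. The apparent Kd is the median of filtered per-cluster fits of green signal normalised to red-channel RNA signal and control-cluster median Fmax.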

Where [1] appears, read: designed as: OFF switch for flavin mononucleotide, no ligand.
The mark [2] stands for this setting: ligand present: flavin mononucleotide, designed as: OFF switch for flavin mononucleotide.
Where [3] appears, read: designed as: ON switch for flavin mononucleotide, no ligand.
Where [4] appears, read: ligand present: flavin mononucleotide, designed as: ON switch for flavin mononucleotide.

As a reminder, the apparent Kd is a dissociation constant that holds for the conditions of the assay. On to “CACUUGGCAGGAUAUGCAAUUUUAGACAUGAGGAUCACCCAUGUGAUCAUUCCAUAUUAUGCAGAAGGGCCUAAAC”, for which the “apparent Kd” value is 199 nM under setting [1] and 747 nM under setting [2].

For the sequence “GCCGAAAAUGUGAGGAUAUACCUAUGGAAACAUAGGUAGAAGGCACAUGAGGAUCACCCAUGUGUUUCAACGGC”, the “apparent Kd” value reads like this: under setting [1], 21.5 nM; under setting [2], 107 nM.

Take “GGCAUGUAAGGAUAUGUCCCUGAGUGCUUUGCGCUCAGGAAACAGAAGGUACAUGAGGAUCACCCAUGUGAUAA”: the “apparent Kd” value runs as follows: under setting [1], 725 nM; under setting [2], 75.9 nM.

As for “CAAUUUAUAACAGGAUAUGUAAUACAAUAGUAAAUAGAAGGGUUUUAUACAUGAGGAUCACCCAUGUCAUGUGUCAUAAUUACC”, the “apparent Kd” value worked out at 36.4 nM under setting [1] and 29.5 nM under setting [2].

As for “AGUGUGUGGCAGGAUAUGCAAUUUGUAAGUAUUGCAGAAGGGUCUACAUGAGGAUCACCCAUGUGUGCGGUUGA”, the “apparent Kd” value under setting [1] came out at 721 nM and the “apparent Kd” value under setting [2] came to 477 nM.

“CGCACUAUACAUGAGGAUCACCCAUGUUAAUAUGAGGUAGUCAGAAGGCAUUGUAUGAGAUAUUAUGAGGAUAUGAUUAGUGCG”: the “apparent Kd” value was determined as 226 nM under setting [3] and 41.4 nM under setting [4].

For “AGAUGACAAAGUCAUCUCUGGCAGACAUGAGGAUCACCCAUGUAGGAUAUACUACUCAAAGAGUAGUAGAAGGACAUGUGUCUU”, the “apparent Kd” value under setting [1] turned out to be 35.9 nM and the “apparent Kd” value under setting [2] worked out at 99.4 nM.

Consider “UUCUGUGCCCAAAGUUAAAGCACAUGAGGAUCACCCAUGUGAAAGGAUAUGUGGCGUGUAACGUUAUAGAAGGUUCACAAACAA”, for which the “apparent Kd” value under setting [1] was determined as 31.9 nM and the “apparent Kd” value under setting [2] was found to be 105 nM.

Take “UGCAUGGUAGGAUAUACGGAACAUUAGGGUUUGUUGUGUGGACAUGAGGAUCACCCAUGUAGAAGGGCCGUGCU”: the “apparent Kd” value is 45.5 nM under setting [1] and 78.6 nM under setting [2].

Take “UUGGACGUGGUAGGAUAUGUAGGAUAUUCCUACAUGAGGAUCACCCAUGUUGACAUGGAAGAAGGACAGAAGGACGAUGUCCAU”: the “apparent Kd” value under setting [3] was determined as 112 nM and the “apparent Kd” value under setting [4] came out at 35 nM.

As to “AAUUGACACGUAGGAUAUCGCUCUUAAUUAACACGAGAAGGACGUACAUGAGGAUCACCCAUGUUAAAUGGUGUAGUUUAGUUG”, the “apparent Kd” value was found to be 45.5 nM under setting [1] and 123 nM under setting [2].

As for “CUGGAUCACGCAGGAUAUUACAUGAGGAUCACCCAUGUCAGGACUGCAAUAUCGUCUCCUCGGUGUGAGAAGGGCGGAAUCAUU”, the “apparent Kd” value reads like this: under setting [1], 15 nM; under setting [2], 27 nM.

Take “AGCAUGCUAGGAUAUACGGGACAUUAGGGUUUGUCGUGUGGACAUGAGGAUCACCCAUGUAGAAGGAGCGUGCA”: the “apparent Kd” value under setting [1] is 54.4 nM and the “apparent Kd” value under setting [2] turned out to be 228 nM.

In the case of “UUGGACGUCGUAGGAUAUGUAGGAUAAUCCUACAUGAGGAUCACCCAUGUUGACAUGGAAGAAGGACAGAAGGACGAUGUCCAU”, the “apparent Kd” value reads like this: under setting [3], 1120 nM; under setting [4], 87.5 nM.

Take “AUAGCAUACCGAGGAUAUUCAUAUAAUAAAUAAACAUGAGGAUCACCCAUGUGGCGAAAGCCUAGGGAGAAGGCGGAAUGCUAC”: the “apparent Kd” value runs as follows: under setting [3], 225 nM; under setting [4], 25.3 nM.

Consider “GCGCCGCAGCGGUACACGAGACAUGAGGAUCACCCAUGUGACAGAAGGGACUUGUUAAAGGUAGGUCAGGAUAUGUCUUAAAAG”, for which the “apparent Kd” value is, setting by setting: under setting [3], 184 nM; under setting [4], 56.5 nM.

For “GCUAUCGAUGUAGGAUAUGCUAUAGAAACUAUGGCAGAAGGACAUGAGGAUCACCCAUGUCAAUGGAUGGAGAGAAGAGAUGGC”, the “apparent Kd” value was 26.7 nM under setting [1] and 68.7 nM under setting [2].

With “GGGUACAUUGGAGGAUAUCAUGUAAAUACAUGAGGAUCACCCAUGUCGAUGGAGACAUCGGAGAUUGAGAAGGCCGAUGUACCG”, the “apparent Kd” value under setting [3] was found to be 183 nM and the “apparent Kd” value under setting [4] turned out to be 9.08 nM.

Regarding “GUGUACAGAGGAUAUACUUGAAUCUAGCGAAGCUAGGUUCGACAUGAGGAUCACCCAUGUAGAAGGCUGUACAC”, the “apparent Kd” value runs as follows: under setting [1], 12.7 nM; under setting [2], 17.4 nM.

For “AGGUAUCCUGAGAAAUUUCUCCACAUGAGGAUCACCCAUGUAGAGGAUAUCGACGCUGUGCGGUUCGAGAAGGCUACACUAAAA”, the “apparent Kd” value under setting [2] was 15.3 nM.

“CCAUAAUUGAUCCAUUUUUACAACAUGAGGAUCACCCAUGUGCAGGAUAUCGUGAAAGUUAAAUACGAGAAGGGCAAGAACUGC”: the “apparent Kd” value by setting is: under setting [1], 272 nM; under setting [2], 229 nM.

With “CUAUGAACGAUAGGAUAUACUGAGGUUGAGUGGGUAGAAGGAUCGAUAGUGGAGAAGACAUGAGGAUCACCCAUGUUAUGGAUU”, the “apparent Kd” value stood at 552 nM under setting [3] and 170 nM under setting [4].

Take “CGUGCACAUGUAGGAUAUGGUUAUCUAUGUCUAGUUACUAGACAUAGAUAACCAGAAGGACAUGAGGAUCACCCAUGUAGCACG”: the “apparent Kd” value under setting [1] was 346 nM and the “apparent Kd” value under setting [2] amounted to 275 nM.

As to “CGUCGAUACCAGAAGGACAUGAGGAUCACCCAUGUAGGAUAUGGGUGACCGGGAUGGCAGACAUGGUGCCCGGGCACAUGCGAC”, the “apparent Kd” value was found to be 70 nM under setting [3] and 9.82 nM under setting [4].

Regarding “UUAAUAAUACAAGGAUAUCUAUUGUUCUUAAGACAUACAUGAGGAUCACCCAUGUUAAUAUAUGUAGAGAAGGUGUAUUUUCAG”, the “apparent Kd” value reads like this: under setting [3], 30.5 nM; under setting [4], 22.9 nM.

For the sequence “AGUAACAGAGGAUAUACUGUUUUAUGUAUUUAUUAUUUUAAACAUGAGGAUCACCCAUGUAGAAGGCUGAAUAA”, the “apparent Kd” value by setting is: under setting [1], 20.6 nM; under setting [2], 20.3 nM.

Regarding “UGGAGGUCAGGAUAUGCAUGGCGGGACUUGCGUCGUGGCGUGCAGAAGGGACAUGAGGAUCACCCAUGUGGAGA”, the “apparent Kd” value came to 88.6 nM under setting [1] and 112 nM under setting [2].

On to “AAAGGGAUUACGGAGGAUAUGGAAAAAAAAACAUGAGGAUCACCCAUGUCAAAAAAAAAAAAGGACCAGAAGGCCGUAAUCUCAAA”, for which the “apparent Kd” value is 27.3 nM under setting [3] and 18.9 nM under setting [4].

For “AUCAUGUGAGGAUAUGUGAUCAACCUUCUAUAUAGAUGAUGACAGAAGGCACAUGAGGAUCACCCAUGUAGAUC”, the “apparent Kd” value is, setting by setting: under setting [1], 90.7 nM; under setting [2], 21.8 nM.

Take “CACGAGUGAGGAUAUAGAGAGGUGAGGCUGAAGUCGCAUAUCUAGAAGGCACAUGAGGAUCACCCAUGUCCCUC”: the “apparent Kd” value reads like this: under setting [1], 481 nM; under setting [2], 503 nM.

Regarding “CCCUCACAUGAGGAUCACCCAUGUCAGGAUAUCCAGCCCUACUAUAAAGCGUCUGGCGGGAGAAGGGACAGGAU”, the “apparent Kd” value was 20.9 nM under setting [1] and 28.5 nM under setting [2].

Consider “UGGUACAUGGGAGGAUAUGGGAAGUUAACAUGAGGAUCACCCAUGUUAUGCCGAAAGGCAAAGAACUAGAAGGCCCAUGUACCU”, for which the “apparent Kd” value was determined as 16.7 nM under setting [3] and 16.1 nM under setting [4].

On to “UUGGACUACGUAGGAUAUGUAGGAUAUUCCUACAUGAGGAUCACCCAUGUUAGCAUGUAAGUAGGACAGAAGGACGUGGUCCAU”, for which the “apparent Kd” value by setting is: under setting [3], 540 nM; under setting [4], 24.9 nM.

On to “AGAUUUGUACAUGAGGAUCACCCAUGUUAAUAGGUGGUUGUCAGAAGGCAUUAAUAGAGUUUUAAUGAGGAUAUGAAUUUACAA”, for which the “apparent Kd” value runs as follows: under setting [3], 1030 nM; under setting [4], 803 nM.

For the sequence “UUAAUGUGAGGAUAUCAGGUGUGCUAGAGAACUGGUACAUCUGAGAAGGCACAUGAGGAUCACCCAUGUUCUUC”, the “apparent Kd” value is 42.8 nM under setting [1] and 197 nM under setting [2].

Turning to “AAUUAUAUGUAGAAGGUACAGACUUAUGAGUAGUAAGGAUAUACAAAAUUAUUAAUUCUCAAGUUACAUGAGGAUCACCCAUGU”, the “apparent Kd” value was 11.6 nM under setting [3] and 8.33 nM under setting [4].
